HNF4A DNA FP: change in binding of human HNF4 alpha to DNA; P41235; HNF4a-FITC DNA binding, fluorescence polarization, 1 h; activity change, % at 10 µM; 360,000 compounds, 0.3% hits; AID 1224865; in the data active = activity change above about 30%, passing the limit was not always enough
Granule exo inh: lytic granule exocytosis inhibition | 360,000 compounds, 0.66% hits | AID 651702 | TALL-104 LAMP-1 surface exposure, flow cytometry; cells stimulated with thapsigargin and PMA | inhibition, % at 10 µM;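 active = inhibition above about 55%, limit read from the data; inconclusive = no clear call, values can overlap the other calls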
Myeloid diff MLP: promotes myeloid progenitor differentiation; calls only at 10 µM; AID 624256; ER-HoxA9 myeloid progenitors, lysozyme-GFP differentiation, flow cytometry; 360,000 compounds, 1% hits;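 active = normalized GFP-positive differentiation at or above the plate's own cutoff, the solvent-only control mean plus 3 SD; inconclusive = no clear call, values can overlap the other calls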;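 note: cells exposed to compound for four days before flow analysis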
CSN deneddyl inh: blocks human CSN-mediated cullin deneddylation; 360,000 compounds, 0.38% hits; inhibition, % at 12.5 µM; Purified CSN, SCF-Nedd8-OG deneddylation, fluorescence polarization; Q92905; AID 651999;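 active = pattern-corrected inhibition above about 35%, with an unprinted fluorescence ratio check between 0.5 and 1.5, limit read from the data, passing the limit was not always enough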
Target sequence (Q92905 whole entry, looked up, one chain of several): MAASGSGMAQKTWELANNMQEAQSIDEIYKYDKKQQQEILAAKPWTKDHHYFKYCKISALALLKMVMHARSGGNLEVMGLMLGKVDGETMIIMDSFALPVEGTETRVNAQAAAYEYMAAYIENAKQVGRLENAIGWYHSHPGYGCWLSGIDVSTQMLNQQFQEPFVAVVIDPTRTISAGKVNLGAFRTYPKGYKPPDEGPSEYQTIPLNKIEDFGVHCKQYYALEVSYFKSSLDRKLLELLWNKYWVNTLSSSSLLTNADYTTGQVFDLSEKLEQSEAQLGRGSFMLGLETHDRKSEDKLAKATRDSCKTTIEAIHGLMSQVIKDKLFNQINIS
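assay system = purified human Csn5 enzyme expressed in HEK293T cells | amount = 0.24 nM enzyme | buffer or medium = Tris/NaCl/DTT buffer, pH 7.5 | reagent = 10 nM SCFSkp2-Nedd8OG | compound = one concentration, 12.5 µM, 0.25% DMSO | times = 90 min reaction at room temperature | signal = FP | read-out basis = % inhibition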
Myeloid diff: compounds promoting myeloid differentiation. shares compounds with Myeloid diff MLP. ER-HoxA9 myeloid progenitors, GFP/Mac1 double-positive flow. calls only. 2,300 compounds, 2% hits. AID 651706;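 active = share of green or green-and-red cells above 9 and 9% in run 1 or 4 and 3% in run 2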
GFP autofluor: compound fluorescence in myeloid differentiation counter-screen; shares compounds with Myeloid diff MLP; ER-HoxA9 myeloid progenitors, no estrogen, GFP autofluorescence flow cytometry; vehicle wells 0%, positive control 100%; fluorescence response, % (concentration not given with the values); 2,300 compounds, 7.4% hits;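 active = over 5% cells positive for green fluorescent reporter, or over 2% positive for both it and APC stain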
Hits are given with their value; – = inactive; ? = inconclusive; · = no result given; + = active, no number. The list is not random: actives were taken first. Their share in the collection is about 2.2%.

SMILES	HNF4A DNA FP	Granule exo inh	Myeloid diff MLP	CSN deneddyl inh	Myeloid diff	GFP autofluor
CCOc1ccc(C(=O)Nc2cccc(-c3nc4cccnc4o3)c2)cc1Cl	–	–	+	–	–	–
Cc1cc(C(=O)CN2C(=O)CCC2=O)c(C)n1Cc1ccccc1	–	–	+	–	–	–
O=C(Nc1cccc2ccccc12)/C(=C\c1cccc([N+](=O)[O-])c1)NC(=O)c1cccs1	–	–	+	–	–	–
CCN(CC)S(=O)(=O)c1ccc2oc(SCC(=O)Nc3cc(C)on3)nc2c1	–	–	+	–	–	–
CN1CCc2c(sc(/N=C/c3cccs3)c2C(N)=O)C1	–	–	–	–	–	–
CC1CCN(S(=O)(=O)c2ccc(Cl)cc2)CC1	–	–	–	–	·	·
CC(C)(C)c1ccc(CSc2nc(N)cc(=O)[nH]2)cc1	–	–	–	–	·	·
O=C(C(=O)N1CCN(c2ccccc2)CC1)c1ccncc1	–	–	–	–	·	·
CCOC(=O)C1(Nc2nccs2)Sc2ccccc2NC1=O (centres undefined)	–	–	+	–	–	–
Cc1nn(Cc2ccc([N+](=O)[O-])cc2)c(=O)n1-c1ccc(Cl)cc1	–	–	+	–	–	–
CCn1c(COc2ccccc2C)nnc1SCC(=O)Nc1cc(C)on1	–	–	+	–	–	–
O=C1NCN(C2CCCCC2)CN1	–	–	–	–	·	·
CN(CC(=O)Nc1ccc(Cl)c(C(F)(F)F)c1)C(=O)c1cnccn1	–	–	–	–	·	·
COc1cccc(-c2c(NC(=O)c3ccco3)n(-c3ccc(C)cc3)nc(C)c2=O)c1	–	–	+	–	–	–
O=C1COc2ccc3ccccc3c21	–	–	–	–	–	–
COc1ccc(C)cc1NC(=O)n1ncc2cc(Cl)ccc21	–	–	+	–	+	–
CCOC(=O)c1ccccc1NS(=O)(=O)c1ccccc1F	–	–	+	–	–	–
Fc1ccc(-c2cc3nc(-c4ccccc4)cc(N4CCOCC4)n3n2)cc1	–	–	–	–	–	–
CCN1C(=O)c2cccc3c(Cl)ccc(c23)C1=O	–	–	–	–	·	·
Oc1ccc(Br)cc1-c1ccnn1-c1ccccc1	–	–	+	–	–	–
Fc1cccc(-c2cc3nc(-c4ccccc4)cc(N4CCC5(CC4)OCCO5)n3n2)c1	–	–	–	–	·	·
COc1ccccc1CNC(=O)COC(=O)C1CCN(S(=O)(=O)c2c(Cl)cccc2Cl)CC1	–	–	–	–	·	·
CCc1nc2ccc(C(=O)NCCc3ccc(OC)cc3)cc2nc1CC	–	–	–	–	–	–
Cc1cc(OCC(=O)OCC(=O)NC2CCCCC2C)ccc1Cl (centres undefined)	–	–	–	–	·	·
COC(=O)Cc1c(C)c2ccc(OCC(=O)N3CCC(C)CC3)c(C)c2oc1=O	–	–	–	–	·	·
SMILES	HNF4A DNA FP	Granule exo inh	Myeloid diff MLP	CSN deneddyl inh	Myeloid diff	GFP autofluor
Cc1nn(-c2ccccc2)c(Cl)c1C(=O)NNC(=O)c1ccccc1O	–	–	–	–	·	·
O=C(c1cccs1)N1C[C@@H](n2cc(-c3ccc(F)cc3)nn2)[C@H](O)C[C@@H]1c1ccc(Cl)cc1	–	–	–	–	–	–
Cc1ccc(S(=O)(=O)Nc2cccc(C(=O)NCc3cccnc3)c2)cc1F	–	–	–	–	–	–
CCC1(c2ccc(F)cc2)NC(=O)N(CC(=O)N2CCN(S(=O)(=O)c3ccc(C)cc3C)CC2)C1=O (centres undefined)	–	–	+	–	–	–
CC1=Nc2ccc(C)c3nc(C)cc(c23)N1c1ccc(C)cc1	–	–	+	–	–	–
O=C(c1cc(S(=O)(=O)N2CCOCC2)ccc1Cl)N1CCCCC1CO (centres undefined)	–	–	–	–	·	·
CC(C)(C)NC(=O)CCN(/N=C/c1ccc([N+](=O)[O-])o1)C1=NS(=O)(=O)c2ccccc21	–	–	+	–	–	–
CC(=O)N1c2c(ccc3ccccc23)C(C)CC12CCCCC2 (centres undefined)	–	–	–	–	·	·
CN(C)c1ccc(S(=O)(=O)NCC(=O)NCc2ccccc2)cc1[N+](=O)[O-]	–	–	–	–	·	·

High-throughput results as filed in PubChem.
